Test results as given in ChEMBL document CHEMBL4316595, “Synthesis and structure-activity relationship studies of parthenolide derivatives as potential anti-triple negative breast cancer agents” (Eur J Med Chem, 2019).
Structures can show the parent of a compound that is named as a salt. Values belong to the compound of their own block, whether it stands above or below them. Calls of active or inactive are those of the source. No cut-off for these calls is given here.

How the values were obtained:
Bcap37 [1] = assay: Antiproliferative activity against human Bcap37 cells measured after 72 hrs by MTT assay; assay type: functional, cell-based; settings: Bcap37, 72 h
Method in brief: (§1)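 MTT antiproliferation assay on human breast cancer lines MDA-MB-231, SUM-159, MCF-7 and Bcap-37 and on mouse 4T1 breast cancer cells. IC50 values were taken from the MTT read-out. Adriamycin served as the positive control.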

MDA-MB-231 [2] = assay: Antiproliferative activity against human MDA-MB-231 cells measured after 72 hrs by MTT assay; assay type: functional, cell-based; settings: MDA-MB-231, 72 h; method in brief: as §1
SUM-159-PT [3] = assay: Antiproliferative activity against human SUM159 cells measured after 72 hrs by MTT assay; assay type: functional, cell-based; method in brief: as §1
4T1 [4] = assay: Antiproliferative activity against mouse 4T1 cells measured after 72 hrs by MTT assay; assay type: functional, cell-based; settings: 4T1, 72 h; method in brief: as §1
MCF7 [5] = assay: Antiproliferative activity against human MCF7 cells measured after 72 hrs by MTT assay; assay type: functional, cell-based; settings: MCF7, 72 h; method in brief: as §1
MDA-MB-231 [6] = assay: Potency index, ratio of parthenolide IC50 to test compound IC50 for human MDA-MB-231 cells; assay type: functional
NIH3T3 = assay: Cytotoxicity against mouse 3T3 cells measured after 72 hrs by MTT assay; assay type: cell-based; settings: NIH3T3, 72 h
Method in brief: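 Cytotoxicity was measured by MTT on normal 3T3 mouse embryonic fibroblasts, with IC50 from the MTT read-out.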

[7] = Therapeutic index, ratio of IC50 for mouse 3T3 cells to IC50 for mouse 4T1 cells; assay type: toxicity; settings: 3T3 cells and 4T1 cells, read-out: Ratio IC50
4T1 [8] = assay: Potency index, ratio of parthenolide IC50 to test compound IC50 for mouse 4T1 cells; assay type: functional
SUM-159-PT [9] = assay: Induction of apoptosis in human SUM159 cells assessed as early apoptotic cells at 0.5 uM measured after 48 hrs by Annexin-V APC/propidium iodide staining based flow cytometry (reference value: 2.5%); assay type: functional
Method in brief: (§2)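 SUM-159 cells were exposed at 0, 0.2 and 0.5 µM, then stained with annexin V/PI and analysed by flow cytometry. Early apoptosis was annexin V+/PI−, late apoptosis annexin V+/PI+, and total apoptosis was the sum of the two.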

MCF7 [10] = assay: Potency index, ratio of parthenolide IC50 to test compound IC50 for human MCF7 cells; assay type: functional
SUM-159-PT [11] = assay: Induction of apoptosis in human SUM159 cells assessed as increase in Bax expression measured after 48 hrs by Western blot analysis; assay type: functional, cell-based
SUM-159-PT [12] = assay: Induction of apoptosis in human SUM159 cells assessed as necrotic cells at 0.2 uM measured after 48 hrs by Annexin-V APC/propidium iodide staining based flow cytometry (reference value: 0.152%); assay type: functional; method in brief: as §2
SUM-159-PT [13] = assay: Cell cycle arrest in human SUM159 cells assessed as increase in G1-phase accumulation at […] measured after 48 hrs by propidium iodide staining based flow cytometry; assay type: functional
Method in brief: (§3)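 SUM-159 cells were treated for 48 h. Cell cycle distribution (G1, S, G2/M) was measured by flow cytometry and compared with an untreated control group.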

SUM-159-PT [14] = assay: Cell cycle arrest in human SUM159 cells assessed as decrease in S-phase accumulation measured after 48 hrs by propidium iodide staining based flow cytometry
SUM-159-PT [15] = assay: Cell cycle arrest in human SUM159 cells assessed as down regulation of CHK2 expression at 0.1 to 0.2 uM measured after 48 hrs by Western blot analysis; assay type: functional, cell-based
Bcap37 [16] = assay: Potency index, ratio of parthenolide IC50 to test compound IC50 for human Bcap37 cells; assay type: functional
SUM-159-PT [17] = assay: Potency index, ratio of parthenolide IC50 to test compound IC50 for human SUM159 cells; assay type: functional
SUM-159-PT [18] = assay: Induction of apoptosis in human SUM159 cells assessed as increase in cleaved caspase-9 measured after 48 hrs by Western blot analysis; assay type: functional, cell-based
SUM-159-PT [19] = assay: Induction of apoptosis in human SUM159 cells assessed as early apoptotic cells at 0.2 uM measured after 48 hrs by Annexin-V APC/propidium iodide staining based flow cytometry (reference value: 2.5%); assay type: functional; method in brief: as §2
[20] = target: Cyclin-dependent kinase 1 (Homo sapiens) (UniProt P06493); assay: Inhibition of CDC2 phosphorylation in human SUM159 cells at 0.1 to 0.2 uM measured after 48 hrs by Western blot analysis; assay type: cell-based
SUM-159-PT [21] = assay: Induction of apoptosis in human SUM159 cells assessed as increase in cytochrome-C release measured after 48 hrs by Western blot analysis; assay type: functional, cell-based
[22] = target: T1, Serine/threonine-protein kinase Chk1 (Homo sapiens) (UniProt O14757); assay: Inhibition of Chk1 phosphorylation in human SUM159 cells at 0.1 to 0.2 uM measured after 48 hrs by Western blot analysis; assay type: cell-based
T1 sequence (whole entry): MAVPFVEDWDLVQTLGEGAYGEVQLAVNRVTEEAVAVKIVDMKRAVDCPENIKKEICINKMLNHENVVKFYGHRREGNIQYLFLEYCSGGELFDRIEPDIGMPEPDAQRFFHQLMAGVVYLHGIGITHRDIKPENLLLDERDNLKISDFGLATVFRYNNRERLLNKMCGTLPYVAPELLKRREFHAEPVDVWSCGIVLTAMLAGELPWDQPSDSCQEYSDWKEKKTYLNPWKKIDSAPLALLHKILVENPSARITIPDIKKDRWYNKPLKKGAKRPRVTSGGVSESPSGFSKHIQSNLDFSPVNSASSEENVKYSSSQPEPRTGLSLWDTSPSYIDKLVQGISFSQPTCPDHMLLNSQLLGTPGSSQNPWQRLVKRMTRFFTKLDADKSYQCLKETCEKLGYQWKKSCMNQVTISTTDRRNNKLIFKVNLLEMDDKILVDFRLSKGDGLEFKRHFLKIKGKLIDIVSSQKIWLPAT

SUM-159-PT [23] = assay: Induction of apoptosis in human SUM159 cells assessed as viable cells at 0.5 uM measured after 48 hrs by Annexin-V APC/propidium iodide staining based flow cytometry (reference value: 95.9%); assay type: functional; settings: read-out: Activity; method in brief: as §2
SUM-159-PT [24] = assay: Induction of apoptosis in human SUM159 cells assessed as late apoptotic cells at 0.5 uM measured after 48 hrs by Annexin-V APC/propidium iodide staining based flow cytometry (reference value: 1.45%); assay type: functional; method in brief: as §2
SUM-159-PT [25] = assay: Induction of apoptosis in human SUM159 cells assessed as necrotic cells at 0.5 uM measured after 48 hrs by Annexin-V APC/propidium iodide staining based flow cytometry (reference value: 0.152%); assay type: functional; method in brief: as §2
SUM-159-PT [26] = assay: Induction of apoptosis in human SUM159 cells assessed as viable cells at 0.2 uM measured after 48 hrs by Annexin-V APC/propidium iodide staining based flow cytometry (reference value: 95.9%); assay type: functional; settings: read-out: Activity; method in brief: as §2
SUM-159-PT [27] = assay: Induction of apoptosis in human SUM159 cells assessed as increase in Bim expression measured after 48 hrs by Western blot analysis; assay type: functional, cell-based
SUM-159-PT [28] = assay: Cell cycle arrest in human SUM159 cells assessed as decrease in G2/M-phase accumulation at […] measured after 48 hrs by propidium iodide staining based flow cytometry; assay type: functional; method in brief: as §3
[29] = target: Serine/threonine-protein kinase Chk2 (Homo sapiens) (UniProt O96017); assay: Inhibition of Chk2 phosphorylation in human SUM159 cells at 0.1 to 0.2 uM measured after 48 hrs by Western blot analysis; assay type: cell-based
SUM-159-PT [30] = assay: Cell cycle arrest in human SUM159 cells assessed as down regulation of CHK1 expression at 0.1 to 0.2 uM measured after 48 hrs by Western blot analysis; assay type: functional, cell-based
SUM-159-PT [31] = assay: Induction of apoptosis in human SUM159 cells assessed as late apoptotic cells at 0.2 uM measured after 48 hrs by Annexin-V APC/propidium iodide staining based flow cytometry (reference value: 1.45%); assay type: functional; method in brief: as §2
SUM-159-PT [32] = assay: Cell cycle arrest in human SUM159 cells assessed as up regulation of P27 expression at 0.1 to 0.2 uM measured after 48 hrs by Western blot analysis; assay type: functional, cell-based
MDA-MB-231 [33] = assay: Antiproliferative activity against human MDA-MB-231 cells co-treated with melampomagnolide B at 1:1 molar ratio measured after 72 hrs by MTT assay; settings: MDA-MB-231, 72 h

Chain of Cyclin-dependent kinase 1 (Homo sapiens) (P06493 whole entry, looked up): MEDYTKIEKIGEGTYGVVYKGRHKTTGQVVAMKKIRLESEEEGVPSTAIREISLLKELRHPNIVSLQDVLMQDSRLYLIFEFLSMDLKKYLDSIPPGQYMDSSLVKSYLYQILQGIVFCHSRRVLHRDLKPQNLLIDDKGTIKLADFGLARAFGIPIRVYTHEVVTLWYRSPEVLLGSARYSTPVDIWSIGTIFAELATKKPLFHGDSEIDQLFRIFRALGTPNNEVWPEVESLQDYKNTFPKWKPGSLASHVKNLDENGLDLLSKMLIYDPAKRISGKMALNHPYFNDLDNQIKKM
Chain of Serine/threonine-protein kinase Chk2 (Homo sapiens) (O96017 whole entry): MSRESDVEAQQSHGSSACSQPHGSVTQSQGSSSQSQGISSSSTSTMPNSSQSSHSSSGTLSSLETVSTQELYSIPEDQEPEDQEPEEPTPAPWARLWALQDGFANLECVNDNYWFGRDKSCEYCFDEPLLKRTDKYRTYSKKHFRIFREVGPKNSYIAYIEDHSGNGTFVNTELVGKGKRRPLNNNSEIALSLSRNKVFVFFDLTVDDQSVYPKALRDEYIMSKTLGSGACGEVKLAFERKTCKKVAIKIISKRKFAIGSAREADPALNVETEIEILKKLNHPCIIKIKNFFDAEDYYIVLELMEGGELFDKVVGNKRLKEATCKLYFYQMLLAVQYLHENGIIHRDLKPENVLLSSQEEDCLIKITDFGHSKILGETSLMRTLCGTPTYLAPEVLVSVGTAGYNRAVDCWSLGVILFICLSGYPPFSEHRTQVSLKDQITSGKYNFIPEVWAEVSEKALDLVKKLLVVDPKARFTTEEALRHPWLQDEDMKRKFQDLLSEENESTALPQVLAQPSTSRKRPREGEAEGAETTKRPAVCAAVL

- IC50 (MDA-MB-231 [2]): 340 nM
- IC50 (4T1 [4]): 180 nM
- IC50 (MCF7 [5]): 290 nM
Compound: C=C1C(=O)O[C@H]2[C@H]1CC/C(COC(=O)/C=C/c1ccccc1OCC)=C\CC[C@@]1(C)O[C@@H]21
- IC50 (Bcap37 [1]): 420 nM
- IC50 (SUM-159-PT [3]): 210 nM
- Ratio IC50 (MDA-MB-231 [6]): 10

- IC50 (MDA-MB-231 [2]): 550 nM
- IC50 (4T1 [4]): 1410 nM
- IC50 (MCF7 [5]): 890 nM
Compound: C=C1C(=O)O[C@H]2[C@H]1CC/C(COC(=O)/C=C/c1ccc(OC)cc1OC)=C\CC[C@@]1(C)O[C@@H]21
- IC50 (Bcap37 [1]): 1150 nM
- IC50 (SUM-159-PT [3]): 800 nM

- IC50 (MDA-MB-231 [2]): 1350 nM
Compound: C=C1C(=O)O[C@H]2[C@H]1CC/C(COC(=O)/C=C/c1ccccc1)=C\CC[C@@]1(C)O[C@@H]21
- Ratio IC50 (MDA-MB-231 [6]): 2

- IC50 (MDA-MB-231 [2]): 800 nM
- IC50 (4T1 [4]): 800 nM
Compound: COc1cccc2c1C(=O)c1c(O)c3c(c(O)c1C2=O)C[C@@](O)(C(=O)CO)C[C@@H]3O[C@H]1C[C@H](N)[C@H](O)[C@H](C)O1 [DOXORUBICIN HYDROCHLORIDE]
- IC50 (NIH3T3): 360 nM
- selectivity ratio [7]: 0.45

- IC50 (MDA-MB-231 [2]): 250 nM
- inhibition [20]: Active
- inhibition [22]: Active
- IC50 (4T1 [4]): 220 nM
- IC50 (MCF7 [5]): 230 nM
- inhibition [29]: Active
Compound: C=C1C(=O)O[C@H]2[C@H]1CC/C(COC(=O)/C=C/c1c(OC)cccc1OC)=C\CC[C@@]1(C)O[C@@H]21
- Ratio IC50 (4T1 [8]): 11.6 - 18.6
- IC50 (NIH3T3): 8130 nM
- Activity (SUM-159-PT [9]): 30.5%
- Ratio IC50 (MCF7 [10]): 11.6 - 18.6
- Activity (SUM-159-PT [11]): Active
- Activity (SUM-159-PT [12]): 0.029%
- Activity (SUM-159-PT [13]): Active
- Activity (SUM-159-PT [14]): Active
- Activity (SUM-159-PT [15]): Active
- IC50 (Bcap37 [1]): 270 nM
- Ratio IC50 (Bcap37 [16]): 11.6 - 18.6
- Ratio IC50 (SUM-159-PT [17]): 11.6 - 18.6
- Activity (SUM-159-PT [18]): Active
- IC50 (SUM-159-PT [3]): 200 nM
- Activity (SUM-159-PT [19]): 2.93%
- selectivity ratio [7]: 36.9
- Activity (SUM-159-PT [21]): Active
- viability at 0.5 µM (SUM-159-PT [23]): 61.3%
- Activity (SUM-159-PT [24]): 6.07%
- Activity (SUM-159-PT [25]): 2.04%
- viability at 0.2 µM (SUM-159-PT [26]): 96.3%
- Activity (SUM-159-PT [27]): Active
- Activity (SUM-159-PT [28]): Active
- Ratio IC50 (MDA-MB-231 [6]): 14
- Activity (SUM-159-PT [30]): Active
- Activity (SUM-159-PT [31]): 0.79%
- Activity (SUM-159-PT [32]): Active

- IC50 (MDA-MB-231 [2]): 260 nM
- IC50 (4T1 [4]): 340 nM
- IC50 (MCF7 [5]): 260 nM
Compound: C=C1C(=O)O[C@H]2[C@H]1CC/C(COC(=O)/C=C/c1cc(OC)ccc1OC)=C\CC[C@@]1(C)O[C@@H]21
- IC50 (Bcap37 [1]): 550 nM
- IC50 (SUM-159-PT [3]): 260 nM
- Ratio IC50 (MDA-MB-231 [6]): 14

- IC50 (MDA-MB-231 [2]): > 50000 nM
- IC50 (MDA-MB-231 [33]): 3920 nM
Compound: COc1cccc(OC)c1/C=C/C(=O)O

- IC50 (MDA-MB-231 [2]): 3480 nM
- IC50 (4T1 [4]): 4090 nM
- IC50 (MCF7 [5]): 2680 nM
Compound: C=C1C(=O)O[C@@H]2C3O[C@]3(C)CC/C=C(\C)CC[C@@H]12 (some centres not stated)
- Activity (SUM-159-PT [9]): 2.49%
- IC50 (Bcap37 [1]): 4630 nM
- IC50 (SUM-159-PT [3]): 3060 nM
- viability at 0.5 µM (SUM-159-PT [23]): 96.4%
- Activity (SUM-159-PT [24]): 1.1%
- Activity (SUM-159-PT [25]): 0.049%

- IC50 (MDA-MB-231 [2]): 830 nM
- IC50 (4T1 [4]): 1480 nM
- IC50 (MCF7 [5]): 2150 nM
Compound: C=C1C(=O)O[C@H]2[C@H]1CC/C(COC(=O)/C=C/c1cccc(C(F)(F)F)c1)=C\CC[C@@]1(C)O[C@@H]21
- IC50 (Bcap37 [1]): 1860 nM
- IC50 (SUM-159-PT [3]): 640 nM
